In ChEMBL document CHEMBL3792365, “Dioxol and dihydrodioxin analogs of 2- and 3-phenylacetonitriles as potent anti-cancer agents with nanomolar activity against a variety of human cancer cells” (2016):

Tests used:
Assay type in all cases: functional
[1] = Growth inhibition of human HOP92 cells after 48 hrs by sulforhodamine B assay; details: HOP-92, 48 h
Outline: (§1)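 Five-dose testing against a 60-line human tumor cell panel. GI50 is the drug concentration giving a 50% reduction in net protein increase relative to untreated control cells.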

[2] = Growth inhibition of human Caki1 cells after 48 hrs by sulforhodamine B assay; details: CAKI-1, 48 h; outline: as §1
[3] = tested on: U-251; assay: Growth inhibition of human U251 cells after 48 hrs by sulforhodamine B assay; details: U-251, 48 h
Outline: (§2)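 Five-dose concentration series run across a panel of 60 human tumour cell lines. GI50 is taken as the drug concentration giving a 50% reduction in net protein increase relative to untreated control cells.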

[4] = Growth inhibition of human HCT116 cells after 48 hrs by sulforhodamine B assay; details: HCT-116, 48 h; outline: as §1
[5] = tested on: NCI-H23; assay: Growth inhibition of human NCI-H23 cells after 48 hrs by sulforhodamine B assay; details: NCI-H23, 48 h; outline: as §2
[6] = Growth inhibition of human HL-60(TB) cells after 48 hrs by sulforhodamine B assay; details: HL-60, 48 h
Outline: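 Five-dose study across the 60-cell human tumour panel. GI50 is the drug concentration giving a 50% reduction in net protein increase relative to control cells.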

[7] = tested on: SK-MEL-5; assay: Growth inhibition of human SK-MEL-5 cells after 48 hrs by sulforhodamine B assay; details: SK-MEL-5, 48 h; outline: as §2
[8] = Growth inhibition of human RPMI8226 cells after 48 hrs by sulforhodamine B assay; details: RPMI-8226, 48 h; outline: as §2
[9] = tested on: M14; assay: Growth inhibition of human M14 cells after 48 hrs by sulforhodamine B assay; details: M14, 48 h; outline: as §1
[10] = Growth inhibition of human COLO205 cells after 48 hrs by sulforhodamine B assay; details: COLO 205, 48 h; outline: as §1
[11] = Growth inhibition of human Hs 578T cells after 48 hrs by sulforhodamine B assay; outline: as §1
[12] = Growth inhibition of human SF539 cells after 48 hrs by sulforhodamine B assay; details: SF-539, 48 h; outline: as §2
[13] = Growth inhibition of human IGROV1 cells after 48 hrs by sulforhodamine B assay; details: IGROV-1, 48 h; outline: as §1
[14] = Growth inhibition of human DU145 cells after 48 hrs by sulforhodamine B assay; details: DU-145, 48 h; outline: as §1
[15] = Growth inhibition of human SKOV3 cells after 48 hrs by sulforhodamine B assay; details: SK-OV-3, 48 h; outline: as §2
[16] = Growth inhibition of human SF268 cells after 48 hrs by sulforhodamine B assay; details: SF-268, 48 h; outline: as §2
[17] = tested on: MCF7; assay: Growth inhibition of human MCF7 cells after 48 hrs by sulforhodamine B assay; details: MCF7, 48 h; outline: as §1
[18] = tested on: A498; assay: Growth inhibition of human A498 cells after 48 hrs by sulforhodamine B assay; details: A498, 48 h; outline: as §1
[19] = Growth inhibition of human NCI-ADR-RES cells after 48 hrs by sulforhodamine B assay; outline: as §2
[20] = tested on: SK-MEL-28; assay: Growth inhibition of human SK-MEL-28 cells after 48 hrs by sulforhodamine B assay; details: SK-MEL-28, 48 h; outline: as §2
[21] = Growth inhibition of human HCT15 cells after 48 hrs by sulforhodamine B assay; details: HCT-15, 48 h; outline: as §1
[22] = tested on: HT-29; assay: Growth inhibition of human HT-29 cells after 48 hrs by sulforhodamine B assay; details: HT-29, 48 h; outline: as §1
[23] = tested on: K562; assay: Growth inhibition of human K562 cells after 48 hrs by sulforhodamine B assay; details: K562, 48 h; outline: as §1
[24] = Growth inhibition of human LOXIMVI cells after 48 hrs by sulforhodamine B assay; details: LOX IMVI; outline: as §1

In the case of `COc1ccc(/C(C#N)=C/c2ccc3c(c2)OCCO3)cc1`, the GI50 [1] is reported as greater than 100000 nM, the GI50 [2] is reported as greater than 100000 nM and the GI50 [3] is reported as greater than 100000 nM. It also gave a GI50 [4] of 6330 nM, a GI50 [5] greater than 100000 nM and a GI50 [6] greater than 100000 nM. The GI50 [7] was 3540 nM, the GI50 [8] was greater than 100000 nM and the GI50 [9] was 3870 nM. The GI50 [10] was greater than 100000 nM, the GI50 [11] was greater than 100000 nM and the GI50 [12] was 73100 nM. The GI50 [13] was greater than 100000 nM, the GI50 [14] was greater than 100000 nM and the GI50 [15] was greater than 100000 nM. It also gave a GI50 [16] greater than 100000 nM, a GI50 [17] of 3010 nM and a GI50 [18] greater than 100000 nM. It also gave a GI50 [19] of 4450 nM, a GI50 [20] greater than 100000 nM and a GI50 [21] of 2100 nM.
`COc1ccc(/C=C(\C#N)c2ccc3c(c2)OCO3)c(OC)c1` showed a GI50 [22] of 710 nM, a GI50 [1] of 7420 nM and a GI50 [4] of 2680 nM. The GI50 [5] was 6330 nM, the GI50 [6] was 1490 nM and the GI50 [7] was 2580 nM. It also gave a GI50 [8] of 3230 nM, a GI50 [23] of 390 nM and a GI50 [9] of 1320 nM. For the same molecule, the GI50 [10] was 1590 nM, the GI50 [11] was 3620 nM and the GI50 [12] was 1610 nM. It also gave a GI50 [24] of 5330 nM, a GI50 [13] of 8800 nM and a GI50 [14] of 3620 nM. It also gave a GI50 [15] of 2750 nM, a GI50 [16] of 9360 nM and a GI50 [17] of 850 nM. The GI50 [18] was 1330 nM, the GI50 [19] was 2410 nM and the GI50 [20] was 4470 nM. The GI50 [21] was 870 nM.
`COc1ccc(/C=C(\C#N)c2ccc3c(c2)OCO3)c2ccccc12` showed a GI50 [22] of 1600 nM, a GI50 [1] of 12000 nM and a GI50 [2] of 2060 nM. It also gave a GI50 [3] of 2710 nM, a GI50 [4] of 2410 nM and a GI50 [5] of 5090 nM. The GI50 [6] was 1570 nM, the GI50 [7] was 1520 nM and the GI50 [8] was 3850 nM. The GI50 [23] was 530 nM, the GI50 [9] was 1680 nM and the GI50 [10] was 1610 nM. For the same molecule, the GI50 [11] was 2630 nM, the GI50 [12] was 1580 nM and the GI50 [24] was 3960 nM. For the same molecule, the GI50 [13] was 4070 nM, the GI50 [14] was 3490 nM and the GI50 [15] was 2350 nM. For the same molecule, the GI50 [16] was 9340 nM, the GI50 [17] was 610 nM and the GI50 [18] was 410 nM. It also gave a GI50 [19] of 1650 nM, a GI50 [20] of 4520 nM and a GI50 [21] of 750 nM.
Molecule `COc1ccc(/C(C#N)=C/c2ccc3c(c2)OCCO3)cc1OC` has a GI50 [1] of 9640 nM, a GI50 [2] of 2920 nM and a GI50 [3] of 3970 nM. It also gave a GI50 [4] of 2710 nM, a GI50 [5] of 6610 nM and a GI50 [6] of 2070 nM. It also gave a GI50 [7] of 840 nM, a GI50 [8] of 4810 nM and a GI50 [9] of 1630 nM. The GI50 [10] was 2770 nM, the GI50 [11] was 5560 nM and the GI50 [12] was 2560 nM. For the same molecule, the GI50 [24] was 4920 nM, the GI50 [13] was 9400 nM and the GI50 [14] was 4690 nM. The GI50 [15] was 3240 nM, the GI50 [16] was 5380 nM and the GI50 [17] was 860 nM. It also gave a GI50 [18] of 1350 nM, a GI50 [19] of 1520 nM and a GI50 [20] of 4590 nM. The GI50 [21] was 730 nM.
